Assay [1] relates to HCT-116. Put plainly: Antitumour activity against human HCT116 cells xenografted in nude mouse assessed as tumour growth inhibition at 10 mg/kg, ig administered every 3 days for 3 weeks and measured after 3 weeks relative to control. The format is functional. To be noted: HCT-116, po, read-out: TGI. The procedure, abridged: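 HCT-116 cells (5 × 10^6 per animal) injected into right flank of nude mice; at ~100 mm³ tumours, randomized into groups of 6. Dosed 10 mg/kg in 5% CMC-Na intragastrically every three days for three weeks; vehicle control 5% CMC-Na. Body weight and tumour size recorded every three days, volume = 0.5 × length × width²; tumours excised and weighed at end. Mean ± SD.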
(A xenograft is tissue or cells of one species grown in another, often human tumour cells in immunodeficient mice.)

In assay [2] the test system is HCT-116. The assay is described as follows: Antiproliferative activity against human HCT116 cells assessed as reduction in cell viability after 48 hrs by MTT assay. It counts as functional, cell-based. Particulars: HCT-116, 48 h. A general note: Formazan colour is commonly taken as a measure of viable cells.
Assay [3] deals with HL-60. Put plainly: Antiproliferative activity against human HL60 cells assessed as reduction in cell viability after 48 hrs by MTT assay. It counts as functional, cell-based. To be noted: HL-60, 48 h.
For assay [4], the target named is Phosphatidylinositol 4,5-bisphosphate 3-kinase catalytic subunit gamma isoform (Homo sapiens, UniProt P48736). Put plainly: Inhibition of PI3Kgamma (unknown origin) using diC8-PI(4,5)P2 as substrate incubated for 3 hrs in presence of ATP by fluorescence polarization assay. The procedure, abridged: (§1)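 Fluorescence polarization competition assay, 10 μL reactions at pH 7: 2.5 mM MgCl₂, 5 mM HEPES, ATP, 10 mM DTT, 50 ng PI3K isoform, diC8-PI(4,5)P2 substrate. After 3 h at room temperature, reactions were chelator-quenched. Phosphoinositide binding protein and fluorophore-labelled tracer were added, then 1 h dark equilibration and polarization read.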
Chain of Phosphatidylinositol 4,5-bisphosphate 3-kinase catalytic subunit gamma isoform (P48736 whole entry, canonical isoform): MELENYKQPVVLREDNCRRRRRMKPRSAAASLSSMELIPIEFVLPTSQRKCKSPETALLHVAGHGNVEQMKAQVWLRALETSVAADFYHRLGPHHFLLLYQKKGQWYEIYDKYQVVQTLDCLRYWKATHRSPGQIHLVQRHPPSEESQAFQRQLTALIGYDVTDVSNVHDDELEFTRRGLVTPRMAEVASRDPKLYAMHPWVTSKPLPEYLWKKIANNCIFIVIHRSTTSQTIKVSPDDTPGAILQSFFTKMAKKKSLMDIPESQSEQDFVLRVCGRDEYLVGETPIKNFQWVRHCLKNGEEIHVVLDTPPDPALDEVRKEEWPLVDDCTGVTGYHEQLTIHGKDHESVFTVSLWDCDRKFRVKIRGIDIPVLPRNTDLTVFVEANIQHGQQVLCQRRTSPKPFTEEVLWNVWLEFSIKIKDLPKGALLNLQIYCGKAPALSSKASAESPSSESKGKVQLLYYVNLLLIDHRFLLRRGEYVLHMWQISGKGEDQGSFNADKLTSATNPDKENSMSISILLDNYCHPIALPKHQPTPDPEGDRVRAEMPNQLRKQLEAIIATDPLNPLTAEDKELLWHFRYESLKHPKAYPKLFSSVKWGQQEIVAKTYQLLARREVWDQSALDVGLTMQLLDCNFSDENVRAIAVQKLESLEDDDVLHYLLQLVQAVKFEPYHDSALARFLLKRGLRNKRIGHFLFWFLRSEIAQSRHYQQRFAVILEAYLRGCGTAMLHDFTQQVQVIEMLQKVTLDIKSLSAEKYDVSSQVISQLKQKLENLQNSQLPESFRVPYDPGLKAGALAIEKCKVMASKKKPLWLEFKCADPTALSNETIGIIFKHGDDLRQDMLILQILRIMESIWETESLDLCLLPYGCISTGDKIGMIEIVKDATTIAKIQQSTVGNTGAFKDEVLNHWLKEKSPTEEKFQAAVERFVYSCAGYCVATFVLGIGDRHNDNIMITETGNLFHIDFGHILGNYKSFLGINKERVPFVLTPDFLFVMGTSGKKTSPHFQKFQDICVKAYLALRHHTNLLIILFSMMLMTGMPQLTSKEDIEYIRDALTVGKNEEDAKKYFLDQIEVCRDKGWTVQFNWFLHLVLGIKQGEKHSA
Background: Polarisation of emitted light reports the rotation of a fluorescent probe.

Assay [5] concerns the target T1, Phosphatidylinositol 4,5-bisphosphate 3-kinase catalytic subunit delta isoform (Homo sapiens, UniProt O00329).
T1 sequence (O00329 whole entry): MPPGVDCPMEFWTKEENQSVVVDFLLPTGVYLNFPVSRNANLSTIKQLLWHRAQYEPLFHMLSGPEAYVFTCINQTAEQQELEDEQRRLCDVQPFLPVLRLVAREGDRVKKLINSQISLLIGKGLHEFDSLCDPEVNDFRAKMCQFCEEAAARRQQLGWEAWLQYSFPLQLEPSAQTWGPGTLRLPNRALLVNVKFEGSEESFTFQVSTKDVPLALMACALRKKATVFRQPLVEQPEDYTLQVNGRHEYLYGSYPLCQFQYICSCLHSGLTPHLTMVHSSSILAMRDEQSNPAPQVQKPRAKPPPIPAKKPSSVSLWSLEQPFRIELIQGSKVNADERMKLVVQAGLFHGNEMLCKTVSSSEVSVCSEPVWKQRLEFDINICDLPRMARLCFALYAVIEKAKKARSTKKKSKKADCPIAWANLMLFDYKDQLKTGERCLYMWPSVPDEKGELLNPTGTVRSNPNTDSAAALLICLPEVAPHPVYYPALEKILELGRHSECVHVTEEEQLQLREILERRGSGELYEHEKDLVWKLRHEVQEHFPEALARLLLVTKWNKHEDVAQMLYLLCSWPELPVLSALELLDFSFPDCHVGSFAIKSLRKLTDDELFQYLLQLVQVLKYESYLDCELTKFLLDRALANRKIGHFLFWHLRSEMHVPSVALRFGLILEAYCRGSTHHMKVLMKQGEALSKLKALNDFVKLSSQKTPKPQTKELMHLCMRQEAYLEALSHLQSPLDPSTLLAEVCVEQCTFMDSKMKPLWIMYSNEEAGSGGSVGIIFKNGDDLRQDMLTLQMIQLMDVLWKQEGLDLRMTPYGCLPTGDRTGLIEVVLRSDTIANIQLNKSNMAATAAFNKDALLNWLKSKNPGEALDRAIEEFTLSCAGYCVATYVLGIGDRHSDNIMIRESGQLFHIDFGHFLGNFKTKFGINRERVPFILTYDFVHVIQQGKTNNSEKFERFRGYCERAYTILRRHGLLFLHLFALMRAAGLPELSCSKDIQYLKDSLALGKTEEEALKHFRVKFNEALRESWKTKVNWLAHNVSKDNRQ
The assay is described as follows: Inhibition of PI3Kdelta (unknown origin) using diC8-PI(4,5)P2 as substrate incubated for 3 hrs in presence of ATP by fluorescence polarization assay. The essentials:
as §1

Assay [6] relates to HCT-116. Put plainly: Cell cycle arrest in human HCT116 cells assessed as accumulation at G1 phase at 0.25 uM measured after 24 hrs by propidium iodide staining based flow cytometry analysis (reference value: 42.01 %). The format is functional.
The test system of assay [7] is HCT-116. Put plainly: Cell cycle arrest in human HCT116 cells assessed as accumulation at G1 phase at 1 uM measured after 24 hrs by propidium iodide staining based flow cytometry analysis (reference value: 42.01 %). It counts as functional.
The subject of assay [8] is HCT-116. Put plainly: Induction of apoptosis in human HCT116 cells assessed as late apoptotic cells at 0.25 uM measured after 24 hrs by annexin-v-FITC/propidium iodide staining based FACScan flow cytometry analysis (reference value: 9.61 %). The format is functional.
Assay [9] concerns HCT-116. The assay is described as follows: Induction of apoptosis in human HCT116 cells assessed as upregulation of BAX expression measured after 24 hrs by Western blot analysis. It counts as functional, cell-based. The essentials: (§2)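 HCT-116 cells treated at 0.25, 0.5 and 1 μM for 24 h, lysed in RIPA buffer with PMSF. Proteins separated by SDS-PAGE (8% or 10%), transferred to PVDF and probed with primary antibodies and HRP secondaries. β-actin served as internal control; bands quantified as bar graphs.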

Assay [10] has as its system HCT-116. The assay is described as follows: Induction of apoptosis in human HCT116 cells assessed as increase in cleaved caspase-3 protein level measured after 24 hrs by Western blot analysis. It counts as functional, cell-based. The essentials:
as §2

By IC50 is commonly meant the midpoint of a concentration-inhibition curve. With `O=c1oc2ccccc2c2nn(CN3CCN(S(=O)(=O)c4ccc(Cl)c([N+](=O)[O-])c4)CC3)cc12`, in [1], the inhibition in vivo at 10 mg/kg turned out to be 66.4%. Further, the IC50 is 0.03 µM in assay [2], 0.06 µM in assay [3], 0.081 µM in assay [4] and 0.12 µM in assay [5]. Also, the Activity is 46.87% in assay [6]; 58.13% in assay [7]; 21% in assay [8]; “Dose-dependent effect” in assay [9]; “Dose-dependent effect” in assay [10].

For the origin of these results see ChEMBL document CHEMBL4359902, “Development of novel chromeno[4,3-c]pyrazol-4(2H)-one derivates bearing sulfonylpiperazine as antitumor inhibitors targeting PI3Kα” (Eur J Med Chem, 2019).
